This passage reports half-life and T1/2 results from ChEMBL document CHEMBL1123084, “Decomposition reactions of (hydroxyalkyl) nitrosoureas and related compounds: possible relationship to carcinogenicity” (J Med Chem, 1985).

Molecules are shown by their SMILES.

What all share (format): ADME
The nature of series [1]: Half life in 0.01 M HClO4, pH = 3.0. An outline of the steps:
(§1)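 Compound at 0.02-0.03 M was decomposed in sealed vials at 37 °C. The pH 3.0 medium was perchloric acid; the other pH values used 0.067 M phosphate buffer (pH 5.5, 6.0, 6.5, 8.0). Loss of starting material was followed by HPLC, and half-life came from first-order ln concentration vs time plots.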

Series [2] can be described thus: Half life in 0.067 M (D2O), pH = 7.4.
Series [3] in a line: Half life in 0.10 M (D20), pH = 7.4. The note with it: 0.10 M (D2O).
Series [4] can be described thus: Half life in 0.067 M (D20), pH = 5.5. The note with it: 0.067 M (D2O). An outline of the steps: as §1
A short description of series [5]: Half life in 0.10 M buffer, pH = 7.4.
A short description of series [6]: Half life in buffer. An outline of the steps: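 Compound was dissolved in pH 7.4 phosphate buffer (0.067 or 0.1 M) in sealed vials at 37 °C. Loss of parent was monitored by HPLC, and the first-order half-life was derived from ln concentration vs time.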
Series [7] in a line: Half life in 0.067 M buffer, pH = 7.4.
Series [8] is described as follows: Half life in 0.067 M (D20), pH = 6.5. The settings on record: 0.067 M (D2O). An outline of the steps: as §1
The nature of series [9]: Half life in 0.067 M (D20), pH = 6.0. The note with it: 0.067 M (D2O). The procedure, abridged: as §1
Series [10] in a line: Half life in 0.067 M buffer, pH = 8. The procedure, abridged: as §1

Regarding `CC(O)CN(N=O)C(N)=O` (stereo unspecified), the half-life in series [1] is 600 min; in series [2], 70 min; in series [3] it was 37.2 min; in [4] it was 410 min; in [5] it was 20 min; in [6], 15 min. For the same molecule, the half-life in series [7] (0.067 M buffer) came out at 14.5 min; in [8] it was 26 min; in [9], 120 min; in [10] it was 6.5 min. In [7] (buffer), this molecule gave a T1/2 of 9.5 min.

The term half-life denotes how long it takes for the measured level to halve. A high value points to slow loss.
